Here are results for six compounds from ChEMBL document CHEMBL5370658, “Development of First-in-Class Dual Sirt2/HDAC6 Inhibitors as Molecular Tools for Dual Inhibition of Tubulin Deacetylation” (J Med Chem, 2023).

Activity calls are given as the source filed them. The calls are words filed in the database; no cut-off is given here.

Assay [1] can be described thus: Cytotoxicity against human PC-3M-luc cells assessed as inhibition of cell growth at 50 uM incubated for 72 hrs by MTS assay relative to control. The assay is classed as functional. On the technique in general: Tetrazolium dyes change colour on reduction, which living cells bring about.
The subject of another assay is HGC-27. Description: Cytotoxicity against human HGC-27 cells assessed as inhibition of cell growth at 50 uM incubated for 72 hrs by MTS assay relative to control. The assay is classed as functional.
A short description of assay [2]: Cytotoxicity against human W1 Ovarian cancer cells assessed as inhibition of cell growth at 50 uM incubated for 72 hrs by MTT assay relative to control. The assay is classed as functional.
Another assay relates to PC-3M-luc. Conditions: Homo sapiens, dose 20.0 µM, time 5.0 hrs.
A further assay has as its system MCF7. Description: Cytotoxicity against human MCF7 cells assessed as inhibition of cell growth at 50 uM incubated for 72 hrs by MTT assay relative to control. The format is functional.
Assay [3] deals with T1, NAD-dependent protein deacetylase sirtuin-2 (Homo sapiens) (UniProt Q8IXJ6).
T1 sequence (whole entry): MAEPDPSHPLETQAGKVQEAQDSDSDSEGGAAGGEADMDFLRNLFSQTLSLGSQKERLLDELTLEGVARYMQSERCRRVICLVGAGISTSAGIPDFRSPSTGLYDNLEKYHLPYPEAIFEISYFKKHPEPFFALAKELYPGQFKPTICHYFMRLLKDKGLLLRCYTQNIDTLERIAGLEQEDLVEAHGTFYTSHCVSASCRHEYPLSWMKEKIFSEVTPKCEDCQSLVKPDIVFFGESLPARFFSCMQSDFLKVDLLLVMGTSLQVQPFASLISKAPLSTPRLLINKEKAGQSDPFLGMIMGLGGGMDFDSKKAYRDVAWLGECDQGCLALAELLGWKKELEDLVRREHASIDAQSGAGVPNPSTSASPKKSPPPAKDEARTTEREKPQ
Description: Inhibition of recombinant human Sirt2 (56 to 356 residues) expressed in Escherichia coli BL21 Star (DE3) mediated demyristoylation activity using ZMML as substrate at 10 uM incubated for 4 hrs in presence of NAD+ by trypsin based fluorescence analysis relative to control.

Assay [4] deals with T2, NAD-dependent protein deacetylase sirtuin-3, mitochondrial (Homo sapiens, UniProt Q9NTG7).
T2 sequence (Q9NTG7 whole entry): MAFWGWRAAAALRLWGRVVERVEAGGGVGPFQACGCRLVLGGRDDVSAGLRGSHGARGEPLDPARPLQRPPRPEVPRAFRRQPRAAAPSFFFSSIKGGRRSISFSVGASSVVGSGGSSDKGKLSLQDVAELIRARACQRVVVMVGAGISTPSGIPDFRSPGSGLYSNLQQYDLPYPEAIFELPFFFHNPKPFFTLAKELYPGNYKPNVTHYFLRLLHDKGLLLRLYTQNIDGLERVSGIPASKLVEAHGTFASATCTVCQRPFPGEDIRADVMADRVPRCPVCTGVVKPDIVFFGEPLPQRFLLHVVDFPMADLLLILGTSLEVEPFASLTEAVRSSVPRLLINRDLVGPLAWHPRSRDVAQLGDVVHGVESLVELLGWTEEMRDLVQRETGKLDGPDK
Description: Inhibition of recombinant human Sirt3 (118 to 395 residues) expressed in Escherichia coli BL21 Star (DE3) using ZMAL as substrate incubated for 4 hrs in presence of NAD+ by trypsin based fluorescence analysis. The essentials:
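Human Sirt1 (134–747) or Sirt3 (118–395) expressed in E. coli, purified by Strep-Tactin and size exclusion. Assay with ZMAL (10.5 µM final) in Tris buffer pH 8.0, 5% DMSO, at 37 °C. Started with NAD+ (500 µM final). Conversion set to 15–30%.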

On to `Cc1cc(C)nc(SCC(=O)Nc2ncc(Cc3cccc(OCc4cn(CCOCCOCCOCCOCCC(=O)Nc5ccc(C(=O)NCc6ccc(C(=O)NO)cc6)cc5)nn4)c3)s2)n1`, for which the inhibition at 50 µM (in assay [1]; with HGC-27; in assay [2]; with MCF7) was less than 20% each time. For the same compound, in the assay on PC-3M-luc, the inhibition result was “Active”.

With `Cc1cc(C)nc(SCC(=O)Nc2ncc(Cc3cccc(OCc4cn(CCOCCOCCOCCOCCOCCOCCOCCOCCOCCOCCC(=O)Nc5ccc(C(=O)NCc6ccc(C(=O)NO)cc6)cc5)nn4)c3)s2)n1`, the inhibition at 50 µM (in assay [1]; in the assay with HGC-27; in assay [2]; in the assay on MCF7) was less than 20% in each case. The inhibition entry with PC-3M-luc is “Active”.

On to `Cc1cc(C)nc(SCC(=O)Nc2ncc(Cc3cccc(OCc4cn(CCOCCOCCOCCOCCC(=O)Nc5ccc(C(=O)NCCCCCCC(=O)NO)cc5)nn4)c3)s2)n1`, for which the inhibition at 50 µM (in assay [1]; in assay [2]; in the assay with MCF7) was less than 20% each time. For the same compound, the inhibition result in the assay on PC-3M-luc is “Active”.

`Cc1cc(C)nc(SCC(=O)Nc2ncc(Cc3cccc(OCc4cn(Cc5ccccc5)nn4)c3)s2)n1`: the inhibition at 50 µM in assay [1] is less than 20%.

Regarding `O=C(CCCCCCC(=O)Nc1ccccc1)NO`, in assay [3], the inhibition came to 18%.

As to `COCCn1cc(COc2cccc(Cc3cnc(NC(=O)CSc4nc(C)cc(C)n4)s3)c2)nn1`, the IC50 in assay [4] is greater than 100 µM.

As usually defined, the inhibition is the percentage by which the read-out fell short of the control. Broadly, the IC50 is the concentration that inhibits the measured activity by half.
